In article PMC8897208 (Acta Pharmaceutica Sinica. B, 2021):

Assays:
[1] = molecular target: T1, SIRT6 (Homo sapiens, UniProt Q8N6T7); experiment: Enzymatic kinetic assays by HPLC; format: biochemical; conditions: for kcat (Ac-RHKK-Ac-AMC): varied Ac-RHKK-Ac-AMC, HPLC
[2] = tested on: BXPC-3 cells; experiment: Proliferation assay; format: cell-based; conditions: BXPC-3, up to 20 μmol/L, 48 h, CCK-8
[3] = tested on: MiaPaCa-2 cells; experiment: Western blot of SIRT6 substrates H3K9Ac, H3K18Ac, H3K56Ac; format: cell-based; conditions: MiaPaCa-2, different concentrations of JYQ-42, Western blot
Outline: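 BXPC-3 cells were grown in RPMI1640 and MiaPaCa-2 cells in DMEM, each with 10% FBS and penicillin/streptomycin, at 37 °C under 5% CO2. Both lines were STR-verified. Cells took test compound at 0, 10, 20 or 40 μmol/L for 24 or 48 h and were lysed in 1× SDS loading buffer. Proteins were separated on 12% SDS-PAGE and transferred to PVDF. Blocking used Tris-NaCl pH 7.5 with Tween-20 and 5% milk. Detection was chemiluminescent (HRP), with β-actin as loading control.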

[4] = tested on: BXPC-3 cells; experiment: ELISA for IL6, IL8 and TNF-α secretion; format: cell-based; conditions: BXPC-3, 30 ng/mL PMA, 10, 20, 40 μmol/L, 24 h
[5] = molecular target: T1, SIRT6; experiment: Competition assay between SIRT6 substrates and JYQ-42; format: biochemical; conditions: FDL competition assay
[6] = molecular target: T2, SIRT2 (Homo sapiens, UniProt Q8IXJ6); experiment: HDACs selectivity assay; format: biochemical
T2 sequence (Q8IXJ6 1-389): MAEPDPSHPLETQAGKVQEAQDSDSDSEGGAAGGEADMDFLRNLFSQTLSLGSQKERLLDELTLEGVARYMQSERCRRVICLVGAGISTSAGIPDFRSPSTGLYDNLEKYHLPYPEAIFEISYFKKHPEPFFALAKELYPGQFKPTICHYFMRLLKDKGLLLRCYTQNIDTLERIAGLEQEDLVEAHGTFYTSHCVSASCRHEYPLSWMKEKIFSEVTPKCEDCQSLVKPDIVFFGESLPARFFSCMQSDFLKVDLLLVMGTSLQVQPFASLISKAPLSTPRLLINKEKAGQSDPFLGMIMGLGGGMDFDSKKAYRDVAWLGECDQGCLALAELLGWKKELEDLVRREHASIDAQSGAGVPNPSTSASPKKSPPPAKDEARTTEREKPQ

[7] = molecular target: T1, SIRT6; experiment: Fluor de Lys; format: biochemical
Outline: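 Recombinant SIRT6 was expressed in E. coli BL21 in LB with 100 μg/mL ampicillin at 37 °C. Expression was induced with 0.5 mmol/L IPTG at OD600 0.8, then grown 18 h at 16 °C and purified by an earlier method.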

[8] = molecular target: T3, HDAC8 (Homo sapiens, UniProt Q9BY41); experiment: HDACs selectivity assay; format: biochemical
T3 sequence (Q9BY41 1-377): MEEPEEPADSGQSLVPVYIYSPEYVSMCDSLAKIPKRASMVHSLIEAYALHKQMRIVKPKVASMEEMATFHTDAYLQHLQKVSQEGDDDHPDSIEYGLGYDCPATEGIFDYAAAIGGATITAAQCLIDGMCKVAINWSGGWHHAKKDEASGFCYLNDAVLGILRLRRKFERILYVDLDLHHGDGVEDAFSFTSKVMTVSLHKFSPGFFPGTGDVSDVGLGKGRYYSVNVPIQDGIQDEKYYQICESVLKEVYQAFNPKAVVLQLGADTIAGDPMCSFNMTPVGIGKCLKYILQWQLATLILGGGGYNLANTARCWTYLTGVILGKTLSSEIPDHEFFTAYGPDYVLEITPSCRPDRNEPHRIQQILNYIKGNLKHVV
Outline: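 Enzyme selectivity panel was run by an outside contract lab to its standard assay protocols. IC50 values came from dose–response fitting of the data points. Each experiment was done independently at least three times.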

[9] = tested on: BXPC-3 cells; experiment: Migration assay by wound healing; format: cell-based; conditions: for relative migration rate (wound healing): control ~0.60

T1 sequence (Q8N6T7 whole entry): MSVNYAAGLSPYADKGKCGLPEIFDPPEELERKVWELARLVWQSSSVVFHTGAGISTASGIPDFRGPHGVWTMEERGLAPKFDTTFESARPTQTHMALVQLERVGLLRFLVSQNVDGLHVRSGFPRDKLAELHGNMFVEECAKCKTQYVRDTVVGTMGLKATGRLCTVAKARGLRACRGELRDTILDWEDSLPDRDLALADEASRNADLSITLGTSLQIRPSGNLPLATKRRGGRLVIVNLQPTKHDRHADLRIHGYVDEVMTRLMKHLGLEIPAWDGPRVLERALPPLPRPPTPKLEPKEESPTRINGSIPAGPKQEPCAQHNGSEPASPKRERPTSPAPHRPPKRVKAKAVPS

inhibition mode ([1]; Lineweaver–Burk analysis towards NAD^+ and Ac-RHKK-Ac-AMC): non-competitive inhibitor | kcat (Ac-RHKK-Ac-AMC) ([1]; SIRT6 with 1 μmol/L JYQ-42): 33.65 × 10^−4 S^−1 | kcat (Ac-RHKK-Ac-AMC) ([1]; SIRT6 with 3 μmol/L JYQ-42): 22.12 × 10^−4 S^−1 | kcat (Ac-RHKK-Ac-AMC) ([1]; SIRT6 with 10 μmol/L JYQ-42): 13.86 × 10^−4 S^−1 | effect of increasing NAD^+ or Ac-RHKK-Ac-AMC on the inhibition [5]: did not interfere with the inhibition | IC50 [6]: 87.2 ± 1.1 µM | inhibition ratio at 50 μmol/L (SIRT2) ([6]; 50 μmol/L): 38.6% | SIRT2 IC50 relative to that of SIRT6 ([6]; IC50 SIRT2 / IC50 SIRT6): approximately 37 fold | Effect ([6]; SIRT2): Inhibition | IC50 [7]: 2.33 ± 0.17 µM | inhibition ratio at 50 μmol/L ([7]; FDL assay, substrate Ac-RHKK-Ac-AMC, 50 μmol/L compound): 85.3% | Effect ([7]; SIRT6 (Table 2)): Inhibition | IC50 [8]: > 100 µM
SMILES: Nc1nonc1-n1cc(C(=O)N/N=C/c2cc(Cl)cc(C(F)(F)F)c2)nn1 [JYQ-42]
cell growth [2]: no significant impact on cell growth | levels of H3K9Ac, H3K18Ac and H3K56Ac [3]: increased the levels of H3K9Ac, H3K18Ac and H3K56Ac in a dose-dependent manner | secretion levels of IL6, IL8 and TNF-α [4]: blocked the secretion levels | relative migration rate (wound healing) ([9]; BXPC-3, 10 μmol/L JYQ-42, 24 h): ~ 0.3 | relative migration rate (wound healing) ([9]; BXPC-3, 20 μmol/L JYQ-42, 24 h): ~ 0.24 | relative migration rate (wound healing) ([9]; BXPC-3, 40 μmol/L JYQ-42, 24 h): ~ 0.10 | migration with ADPr co-treatment (wound healing) ([9]; BXPC-3, 40 μmol/L JYQ-42 in the presence of 0.5 mmol/L ADPr): no influence on the migration
